# Test results as given in ChEMBL document CHEMBL1275561, “In vitro activities of doripenem, a new broad-spectrum carbapenem, against recently collected clinical anaerobic isolates, with emphasis on the Bacteroides fragilis group” (2008).
# Assays:
# Format in all cases: functional
# [1] = system: Parabacteroides distasonis; assay: Antimicrobial activity against Bacteroides distasonis by agar dilution method
# Summary of the method: (§1)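 CLSI agar dilution on enriched brucella agar (5% lysed defibrinated sheep blood, 1 μg/ml vitamin K1), with drug plates made on the test day. Log-phase cells were adjusted to 0.5 McFarland, and about 10^5 CFU/spot was delivered by Steers replicator. Plates were incubated anaerobically at 37°C for 48 h. MIC was the lowest concentration giving a marked growth change versus the control plate. Controls were B. fragilis ATCC 25285 and B. thetaiotaomicron ATCC 29741.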
# Bacteroides caccae [2] = assay: Antimicrobial activity against Bacteroides caccae assessed as resistant isolates by agar dilution method
# Summary of the method: (§2)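 CLSI agar dilution on enriched brucella agar (5% lysed defibrinated sheep blood, 1 μg/ml vitamin K1), plates made on test day. Log-phase inocula adjusted to 0.5 McFarland; about 10^5 CFU/spot by Steers replicator. Incubated anaerobically at 37°C for 48 h. MIC was the lowest concentration giving a marked change in growth versus the drug-free control plate. Resistance rates used CLSI anaerobe breakpoints. Controls were B. fragilis ATCC 25285 and B. thetaiotaomicron ATCC 29741.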
# Bacteroides caccae [3] = assay: Antimicrobial activity against Bacteroides caccae by agar dilution method; summary of the method: as §1
# [4] = system: Parabacteroides distasonis; assay: Antimicrobial activity against Bacteroides distasonis assessed as resistant isolates by agar dilution method; summary of the method: as §2
# Bacteroides fragilis [5] = assay: Antimicrobial activity against Bacteroides fragilis by agar dilution method; summary of the method: as §1
# Bacteroides fragilis [6] = assay: Antimicrobial activity against Bacteroides fragilis assessed as resistant isolates by agar dilution method; summary of the method: as §2
# Bacteroides ovatus [7] = assay: Antimicrobial activity against Bacteroides ovatus by agar dilution method; summary of the method: as §1
# Bacteroides ovatus [8] = assay: Antimicrobial activity against Bacteroides ovatus assessed as resistant isolates by agar dilution method; summary of the method: as §2
# [9] = system: Bacteroides thetaiotaomicron; assay: Antimicrobial activity against Bacteroides thetaiotaomicron by agar dilution method; summary of the method: as §1
# [10] = system: Bacteroides thetaiotaomicron; assay: Antimicrobial activity against Bacteroides thetaiotaomicron assessed as resistant isolates by agar dilution method; summary of the method: as §2
# Bacteroides uniformis [11] = assay: Antimicrobial activity against Bacteroides uniformis by agar dilution method; summary of the method: as §1
# Bacteroides uniformis [12] = assay: Antimicrobial activity against Bacteroides uniformis assessed as resistant isolates by agar dilution method; summary of the method: as §2
# Phocaeicola vulgatus [13] = assay: Antimicrobial activity against Bacteroides vulgatus by agar dilution method; summary of the method: as §1
# Phocaeicola vulgatus [14] = assay: Antimicrobial activity against Bacteroides vulgatus assessed as resistant isolates by agar dilution method; summary of the method: as §2
# Bacteroides eggerthii [15] = assay: Antimicrobial activity against Bacteroides eggerthii by agar dilution method; summary of the method: as §1
# Bacteroides eggerthii [16] = assay: Antimicrobial activity against Bacteroides eggerthii assessed as resistant isolates by agar dilution method; summary of the method: as §2
# Parabacteroides merdae [17] = assay: Antimicrobial activity against Bacteroides merdae by agar dilution method; summary of the method: as §1
# Parabacteroides merdae [18] = assay: Antimicrobial activity against Bacteroides merdae assessed as resistant isolates by agar dilution method; summary of the method: as §2
# Bacteroides nordii [19] = assay: Antimicrobial activity against Bacteroides nordii by agar dilution method; summary of the method: as §1
# Bacteroides nordii [20] = assay: Antimicrobial activity against Bacteroides nordii assessed as resistant isolates by agar dilution method; summary of the method: as §2
# Clostridioides difficile = assay: Antimicrobial activity against Clostridium difficile by agar dilution method
# Clostridium perfringens = assay: Antimicrobial activity against Clostridium perfringens by agar dilution method
# [Clostridium] innocuum [21] = Antimicrobial activity against Clostridium innocuum by agar dilution method
# [Clostridium] innocuum [22] = Antimicrobial activity against Clostridium innocuum assessed as resistant isolates by agar dilution method; settings: pooled result: one value given for 4 cell lines, strains, targets or settings
# [23] = system: Clostridium paraputrificum; assay: Antimicrobial activity against Clostridium paraputrificum by agar dilution method
# Clostridium subterminale = assay: Antimicrobial activity against Clostridium subterminale by agar dilution method
# Clostridium tertium = assay: Antimicrobial activity against Clostridium tertium by agar dilution method
# Finegoldia magna [24] = assay: Antimicrobial activity against Finegoldia magna by agar dilution method
# Summary of the method: (§3)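 Gram-positive anaerobes were tested by CLSI agar dilution on brucella agar enriched with 5% lysed defibrinated sheep blood and 1 μg/ml vitamin K1. Inoculum was log-phase growth at 0.5 McFarland, about 10^5 CFU/spot by replicator. Incubation was anaerobic, 37°C, 48 h. MIC was the lowest concentration with a marked growth change versus the drug-free plate. Eubacterium lentum ATCC 43055 was the control, and tests were repeated if it fell outside the CLSI range.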
# Finegoldia magna [25] = assay: Antimicrobial activity against Finegoldia magna assessed as resistant isolates by agar dilution method
# Summary of the method: (§4)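 Agar dilution following CLSI on brucella agar with 5% lysed defibrinated sheep blood and 1 μg/ml vitamin K1, plates made on test day. Log-phase cells at 0.5 McFarland, about 10^5 CFU/spot by Steers replicator, 48 h anaerobic at 37°C. MIC read as the lowest concentration causing a marked growth change versus control. Resistance counted by CLSI anaerobe breakpoints. Eubacterium lentum ATCC 43055 served as control.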
# [26] = system: Peptoniphilus asaccharolyticus; assay: Antimicrobial activity against Peptoniphilus asaccharolyticus by agar dilution method; summary of the method: as §3
# [27] = system: Peptoniphilus asaccharolyticus; assay: Antimicrobial activity against Peptoniphilus asaccharolyticus assessed as resistant isolates by agar dilution method; settings: pooled result: one value given for 4 cell lines, strains, targets or settings; summary of the method: as §4
# Parvimonas micra = assay: Antimicrobial activity against Micromonas micros by agar dilution method; summary of the method: as §3
# Anaerococcus prevotii = assay: Antimicrobial activity against Anaerococcus prevotii by agar dilution method; summary of the method: as §3
# Peptostreptococcus sp. = assay: Antimicrobial activity against Peptostreptococcus sp. by agar dilution method
# Summary of the method: (§5)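 Log-phase isolates were adjusted to 0.5 McFarland, and about 10^5 CFU/spot was delivered by Steers replicator. Plates were incubated anaerobically at 37°C for 48 h. MIC was the lowest concentration giving a marked growth change versus the control plate. Eubacterium lentum ATCC 43055 was the QC strain, with repeats when out of range.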
# Cutibacterium acnes [28] = assay: Antimicrobial activity against Propionibacterium acnes by agar dilution method; summary of the method: as §5
# Cutibacterium acnes [29] = assay: Antimicrobial activity against Propionibacterium acnes assessed as resistant isolates by agar dilution method; summary of the method: as §4
# Propionibacterium [30] = assay: Antimicrobial activity against Propionibacterium sp. by agar dilution method; summary of the method: as §5
# Propionibacterium [31] = assay: Antimicrobial activity against Propionibacterium sp. assessed as resistant isolates by agar dilution method; summary of the method: as §4
smiles,measurement,setting,value
C[C@@H](O)[C@H]1C(=O)N2C(C(=O)O)=C(SCCNC=N)C[C@H]12 [IMIPENEM ANHYDROUS],MIC50,[1],0.25 µg/mL
same,MIC90,[1],2 µg/mL
same,Activity,Bacteroides caccae [2],0%
same,MIC50,Bacteroides caccae [3],0.5 µg/mL
same,MIC90,Bacteroides caccae [3],2 µg/mL
same,Activity,[4],0%
same,MIC50,Bacteroides fragilis [5],0.5 µg/mL
same,MIC90,Bacteroides fragilis [5],1 µg/mL
same,Activity,Bacteroides fragilis [6],1%
same,MIC50,Bacteroides ovatus [7],0.5 µg/mL
same,MIC90,Bacteroides ovatus [7],2 µg/mL
same,Activity,Bacteroides ovatus [8],0%
same,MIC50,[9],1 µg/mL
same,MIC90,[9],2 µg/mL
same,Activity,[10],0%
same,MIC50,Bacteroides uniformis [11],1 µg/mL
same,MIC90,Bacteroides uniformis [11],1 µg/mL
same,Activity,Bacteroides uniformis [12],0%
same,MIC50,Phocaeicola vulgatus [13],1 µg/mL
same,MIC90,Phocaeicola vulgatus [13],2 µg/mL
same,Activity,Phocaeicola vulgatus [14],0%
same,MIC50,Bacteroides eggerthii [15],0.5 µg/mL
same,MIC90,Bacteroides eggerthii [15],1 µg/mL
same,Activity,Bacteroides eggerthii [16],0%
same,MIC50,Parabacteroides merdae [17],0.5 µg/mL
same,MIC90,Parabacteroides merdae [17],1 µg/mL
same,Activity,Parabacteroides merdae [18],0%
same,MIC50,Bacteroides nordii [19],0.5 µg/mL
same,MIC90,Bacteroides nordii [19],1 µg/mL
same,Activity,Bacteroides nordii [20],0%
same,MIC,Clostridioides difficile,2 µg/mL
same,MIC50,Clostridium perfringens,0.5 µg/mL
same,MIC90,Clostridium perfringens,0.5 µg/mL
same,MIC50,[Clostridium] innocuum [21],2 µg/mL
same,MIC90,[Clostridium] innocuum [21],2 µg/mL
same,Activity,[Clostridium] innocuum [22],16.7%
same,MIC50,[23],2 µg/mL
same,MIC90,[23],2 µg/mL
same,MIC50,Clostridium subterminale,2 µg/mL
same,MIC90,Clostridium subterminale,2 µg/mL
same,MIC50,Clostridium tertium,2 µg/mL
same,MIC90,Clostridium tertium,2 µg/mL
same,MIC50,Finegoldia magna [24],0.25 µg/mL
same,MIC90,Finegoldia magna [24],0.25 µg/mL
same,Activity,Finegoldia magna [25],0%
same,MIC50,[26],0.125 µg/mL
same,MIC90,[26],0.5 µg/mL
same,Activity,[27],0%
same,MIC50,Parvimonas micra,0.125 µg/mL
same,MIC90,Parvimonas micra,0.5 µg/mL
same,MIC50,Anaerococcus prevotii,0.125 µg/mL
same,MIC90,Anaerococcus prevotii,0.5 µg/mL
same,MIC50,Peptostreptococcus sp.,0.125 µg/mL
same,MIC90,Peptostreptococcus sp.,0.5 µg/mL
same,MIC,Cutibacterium acnes [28],0.06 µg/mL
same,MIC50,Cutibacterium acnes [28],0.06 µg/mL
same,MIC90,Cutibacterium acnes [28],0.06 µg/mL
same,Activity,Cutibacterium acnes [29],0%
same,MIC,Propionibacterium [30],0.06 µg/mL
same,MIC50,Propionibacterium [30],0.06 µg/mL
same,MIC90,Propionibacterium [30],0.25 µg/mL
same,Activity,Propionibacterium [31],0%
C[C@@H](O)[C@H]1C(=O)N2C(C(=O)O)=C(S[C@@H]3CN[C@H](CNS(N)(=O)=O)C3)[C@H](C)[C@H]12 [DORIPENEM],MIC50,[1],0.5 µg/mL
same,MIC90,[1],2 µg/mL
same,Activity,Bacteroides caccae [2],0%
same,MIC50,Bacteroides caccae [3],0.5 µg/mL
same,MIC90,Bacteroides caccae [3],2 µg/mL
same,Activity,[4],0%
same,MIC50,Bacteroides fragilis [5],0.5 µg/mL
same,MIC90,Bacteroides fragilis [5],1 µg/mL
same,Activity,Bacteroides fragilis [6],1.5%
same,MIC50,Bacteroides ovatus [7],0.5 µg/mL
same,MIC90,Bacteroides ovatus [7],2 µg/mL
same,Activity,Bacteroides ovatus [8],0%
same,MIC50,[9],0.5 µg/mL
same,MIC90,[9],1 µg/mL
same,Activity,[10],0%
same,MIC50,Bacteroides uniformis [11],0.5 µg/mL
same,MIC90,Bacteroides uniformis [11],1 µg/mL
same,Activity,Bacteroides uniformis [12],0%
same,MIC50,Phocaeicola vulgatus [13],0.5 µg/mL
same,MIC90,Phocaeicola vulgatus [13],2 µg/mL
same,Activity,Phocaeicola vulgatus [14],0%
same,MIC50,Bacteroides eggerthii [15],0.5 µg/mL
same,MIC90,Bacteroides eggerthii [15],1 µg/mL
same,Activity,Bacteroides eggerthii [16],0%
same,MIC50,Parabacteroides merdae [17],0.5 µg/mL
same,MIC90,Parabacteroides merdae [17],1 µg/mL
same,Activity,Parabacteroides merdae [18],0%
same,MIC50,Bacteroides nordii [19],0.5 µg/mL
same,MIC90,Bacteroides nordii [19],1 µg/mL
same,Activity,Bacteroides nordii [20],0%
same,MIC,Clostridioides difficile,1 µg/mL
same,MIC,Clostridium perfringens,0.06 µg/mL
same,MIC50,Clostridium perfringens,0.06 µg/mL
same,MIC90,Clostridium perfringens,0.125 µg/mL
same,MIC50,[Clostridium] innocuum [21],1 µg/mL
same,MIC90,[Clostridium] innocuum [21],2 µg/mL
same,Activity,[Clostridium] innocuum [22],0%
same,MIC50,[23],1 µg/mL
same,MIC90,[23],2 µg/mL
same,MIC50,Clostridium subterminale,1 µg/mL
same,MIC90,Clostridium subterminale,2 µg/mL
same,MIC50,Clostridium tertium,1 µg/mL
same,MIC90,Clostridium tertium,2 µg/mL
same,MIC50,Finegoldia magna [24],0.125 µg/mL
same,MIC90,Finegoldia magna [24],0.125 µg/mL
same,Activity,Finegoldia magna [25],0%
same,MIC,[26],0.06 µg/mL
same,MIC50,[26],0.06 µg/mL
same,MIC90,[26],0.5 µg/mL
same,Activity,[27],0%
same,MIC,Parvimonas micra,0.06 µg/mL
same,MIC50,Parvimonas micra,0.06 µg/mL
same,MIC90,Parvimonas micra,0.5 µg/mL
same,MIC,Anaerococcus prevotii,0.06 µg/mL
same,MIC50,Anaerococcus prevotii,0.06 µg/mL
same,MIC90,Anaerococcus prevotii,0.5 µg/mL
same,MIC,Peptostreptococcus sp.,0.06 µg/mL
same,MIC50,Peptostreptococcus sp.,0.06 µg/mL
same,MIC90,Peptostreptococcus sp.,0.5 µg/mL
same,MIC,Cutibacterium acnes [28],0.06 µg/mL
same,MIC50,Cutibacterium acnes [28],0.06 µg/mL
same,MIC90,Cutibacterium acnes [28],0.06 µg/mL
same,Activity,Cutibacterium acnes [29],0%
same,MIC,Propionibacterium [30],0.06 µg/mL
same,MIC50,Propionibacterium [30],0.06 µg/mL
same,MIC90,Propionibacterium [30],0.06 µg/mL
same,Activity,Propionibacterium [31],0%
